Where a name gives a salt, the structure may show the parent alone.
How the values were obtained:
[1] = Root bioconcentration factor assessed as compound concentration in tomato plant dry mass to compound concentration in soil dry mass after 1 to 15 days post germination
Outline: (§1)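 Root bioconcentration factor is the mean OCP concentration in tomato roots divided by the mean concentration in bulk soil, both on a dry weight basis. Both matrices were analyzed by GC-ECD with external standard quantification. Period 1 was in a pine-needle-enriched seedbed plot and periods 2–3 in an unamended transplant plot. Soil water content was measured by oven drying at 110 °C.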

[2] = system: Leaf; assay: Drug uptake in Solanum lycopersicum (tomato) leaves after 1 to 15 days post germination by GC-ECD analysis; type: ADME
Outline: (§2)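 Organically grown tomatoes: seeded October 2000 in a pine-needle-enriched plot (period 1), transplanted in November to an unamended plot (periods 2–3), harvested March 2001. Tissues were blender-homogenized and analyzed by GC-ECD on a 30 m SPB-5 capillary column, with helium carrier at 1.5 mL/min. Quantified against external OCP standards as mean ng/g dry wt; LODs were 0.12–0.4 ng/g dry wt; samples were run in duplicate.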

[3] = system: Stem; assay: Drug uptake in Solanum lycopersicum (tomato) stem after 16 to 59 days post germination by GC-ECD analysis; type: ADME; outline: as §2
[4] = system: Fruit; assay: Drug uptake in Solanum lycopersicum (tomato) fruit peel after 60 to 151 days post germination by GC-ECD analysis; type: ADME; outline: as §2
[5] = system: Leaf; assay: Drug uptake in Solanum lycopersicum (tomato) leaves after 16 to 59 days post germination by GC-ECD analysis; type: ADME; outline: as §2
[6] = system: Stem; assay: Drug uptake in Solanum lycopersicum (tomato) stem after 60 to 151 days post germination by GC-ECD analysis; type: ADME; outline: as §2
[7] = system: Fruit; assay: Drug uptake in Solanum lycopersicum (tomato) fruit flesh after 60 to 151 days post germination by GC-ECD analysis; type: ADME; outline: as §2
[8] = system: Leaf; assay: Drug uptake in Solanum lycopersicum (tomato) leaves after 60 to 151 days post germination by GC-ECD analysis; type: ADME; outline: as §2
[9] = system: Root; assay: Drug uptake in Solanum lycopersicum (tomato) root after 16 to 59 days post germination by GC-ECD analysis; type: ADME; outline: as §2
[10] = system: Stem; assay: Drug uptake in Solanum lycopersicum (tomato) stem after 1 to 15 days post germination by GC-ECD analysis; type: ADME; outline: as §2
[11] = Root bioconcentration factor assessed as compound concentration in tomato plant dry mass to compound concentration in soil dry mass after 16 to 59 days post germination; outline: as §1
[12] = system: Root; assay: Drug uptake in Solanum lycopersicum (tomato) root after 60 to 151 days post germination by GC-ECD analysis; type: ADME; outline: as §2
[13] = Octanol-water partition coefficient, log KOW of the compound; type: physicochemical; conditions: read-out: log KOW
[14] = system: Root; assay: Drug uptake in Solanum lycopersicum (tomato) root after 1 to 15 days post germination by GC-ECD analysis; type: ADME; outline: as §2
[15] = Root bioconcentration factor assessed as compound concentration in tomato plant dry mass to compound concentration in soil dry mass after 60 to 151 days post germination; outline: as §1

| Compound | Ratio [1] | Drug uptake [2] | Drug uptake [3] | Drug uptake [4] | Drug uptake [5] | Drug uptake [6] | Drug uptake [7] | Drug uptake [8] | Drug uptake [9] | Drug uptake [10] | Ratio [11] | Drug uptake [12] | logP [13] | Drug uptake [14] | Ratio [15] |
| --- | --- | --- | --- | --- | --- | --- | --- | --- | --- | --- | --- | --- | --- | --- | --- |
| O=S1OC[C@@H]2[C@H](CO1)[C@@]1(Cl)C(Cl)=C(Cl)[C@]2(Cl)C1(Cl)Cl (stereo partly drawn) [ALPHA-ENDOSULFAN] | 10 | 1 ng/g | 0.9 ng/g | 12.3 ng/g | 1.5 ng/g | 0.9 ng/g | 4.5 ng/g | 3.5 ng/g | 1.3 ng/g | 1.2 ng/g | 18.6 | 0.3 ng/g | < 4 | 0.8 ng/g | 4.3 |
| O=S1(=O)OCC2C(CO1)C1(Cl)C(Cl)=C(Cl)C2(Cl)C1(Cl)Cl (stereo not given) [ENDOSULFAN SULFATE] | 9.2 | 126.5 ng/g | 99.7 ng/g | 80.6 ng/g | 48.2 ng/g | 82.1 ng/g | 305.5 ng/g | 38.2 ng/g | 21.1 ng/g | 246.9 ng/g | 1.3 | 71.4 ng/g | < 4 | 151.6 ng/g | 4.5 |
| O=S1OC[C@@H]2[C@H](CO1)[C@]1(Cl)C(Cl)=C(Cl)[C@]2(Cl)C1(Cl)Cl (stereo partly drawn) [BETA-ENDOSULFAN] | 50 | 1.1 ng/g | 3.2 ng/g | 10.8 ng/g | 2.9 ng/g | 1.6 ng/g | 6.6 ng/g | 3.3 ng/g | 0.9 ng/g | 1.1 ng/g | 15 | 0.9 ng/g | < 4 | 2 ng/g | 15 |
| Cl[C@H]1[C@H](Cl)[C@@H](Cl)[C@H](Cl)[C@@H](Cl)[C@@H]1Cl [BETA-HEXACHLOROCYCLOHEXANE] | 9.2 | 4.2 ng/g | 4.2 ng/g | 1.5 ng/g | 2.2 ng/g | 2.1 ng/g | 5.4 ng/g | 1.6 ng/g | 1.1 ng/g | 8.9 ng/g | 2.7 | 1.2 ng/g | < 4 | 3.7 ng/g | 3 |
| ClC(Cl)=C(c1ccc(Cl)cc1)c1ccc(Cl)cc1 [DICHLORODIPHENYLDICHLOROETHYLENE] | 5.3 | 2.8 ng/g | 8.6 ng/g | 3.2 ng/g | 2.2 ng/g | 1.8 ng/g | 6.4 ng/g | 6 ng/g | 23.2 ng/g | 7.4 ng/g |  | 2.4 ng/g |  | 9.1 ng/g |  |
| Cl[C@H]1[C@H](Cl)[C@H](Cl)[C@@H](Cl)[C@H](Cl)[C@H]1Cl [ALPHA-HEXACHLOROCYCLOHEXANE] | 9.5 | 1.2 ng/g | 1.1 ng/g | 1.4 ng/g | 0.8 ng/g | 1.3 ng/g | 7.4 ng/g | 0.6 ng/g | 0.4 ng/g | 1.7 ng/g | 4 | 1.3 ng/g | < 4 | 1.9 ng/g | 13 |
| Cl[C@H]1[C@H](Cl)[C@@H](Cl)[C@H](Cl)[C@@H](Cl)[C@H]1Cl [DELTA-HEXACHLOROCYCLOHEXANE] | 18.5 | 2.4 ng/g | 3.6 ng/g | 1.4 ng/g | 1.1 ng/g | 1.6 ng/g | 2.3 ng/g | 1.2 ng/g | 0.8 ng/g | 4.7 ng/g | 0.7 | 1.7 ng/g | < 4 | 3.7 ng/g | 1.5 |
| Clc1ccc(C(c2ccc(Cl)cc2)C(Cl)(Cl)Cl)cc1 [CHLOROPHENOTHANE] | 2.6 | 8.9 ng/g | 10.5 ng/g | 8.8 ng/g | 8.24 ng/g | 6.8 ng/g | 29.2 ng/g | 2.3 ng/g | 2.5 ng/g | 9.4 ng/g |  | 7.3 ng/g | > 6 | 19.2 ng/g |  |
| Cl[C@H]1[C@H](Cl)[C@@H](Cl)[C@@H](Cl)[C@H](Cl)[C@H]1Cl [LINDANE] | 12.3 | 9.9 ng/g | 9.4 ng/g | 2.1 ng/g | 4 ng/g | 4.6 ng/g | 14.4 ng/g | 0.9 ng/g | 4.7 ng/g | 27.5 ng/g | 3.9 | 3.9 ng/g | < 4 | 16.2 ng/g | 3.2 |

Source: ChEMBL document CHEMBL3046143, “Occurrence and distribution of organochlorine pesticides (OCPs) in tomato (Lycopersicon esculentum) crops from organic production” (J Agric Food Chem, 2003)
